ChEMBL document CHEMBL5331111, “Synthetic Biology Facilitates Semisynthetic Development of Type V Glycopeptide Antibiotics Targeting Vancomycin-Resistant Enterococcus” (J Med Chem, 2023)
In brackets after ≈: the same amount, converted by molar mass.

Tested on: Mycobacterium tuberculosis variant bovis
Assay: Antimycobacterial activity against Mycobacterium bovis BCG Pasteur ATCC 35734 assessed as inhibition of bacterial growth measured after 7 days by resazurin dye based analysis
Assay type: functional
Details: BCG Pasteur ATCC 35734, 168 h, time 7 day
In short: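 Strains grown in 7H9 broth with 0.2% glycerol, 10% OADC and 0.05% Tween-80. Inoculum was about 5 × 10^5 CFU/mL, checked by plating on 7H10/OADC agar to be 3–8 × 10^5. Read at 2 days for M. smegmatis and 7 days for M. tuberculosis H37Ra, M. bovis and M. avium. Resazurin 30 μg/mL was then added for one further day. Values are averages of at least two experiments.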

SMILES | MIC
CN1C(=O)[C@@H]2NC(=O)[C@@H]3NC(=O)[C@@H](c4ccc(O)cc4)NC(=O)[C@H](NC(=O)C(N)c4ccc(O)cc4)Cc4c[nH]c5cc(ccc45)-c4cc3cc(c4O)Oc3ccc(cc3)C[C@H]1C(=O)N[C@@H](C(=O)O)c1ccc(O)c(c1)Oc1ccc2cc1 (stereo partly drawn) | 8 µg/mL (≈ 7.14 µM)
NNC(=O)c1ccncc1 [ISONIAZID] | 0.13 µg/mL (≈ 0.948 µM)
CN1C(=O)[C@@H](c2cc(Cl)c(O)c(Cl)c2)NC(=O)[C@@H]2NC(=O)[C@@H](c3cc(Cl)c(O)c(Cl)c3)NC(=O)[C@H](NC(=O)C(=O)c3cc(Cl)c(O)c(Cl)c3)Cc3c[nH]c4cc(ccc34)-c3cc2cc(c3O)Oc2ccc(cc2)C[C@H]1C(=O)N[C@@H](C(=O)O)c1ccc(O)cc1 [ISOCOMPLESTATIN] | 64 µg/mL (≈ 48.2 µM)
